Source: ChEMBL document CHEMBL3864129, “Polybrominated Diphenyl Ethers: Structure Determination and Trends in Antibacterial Activity” (J Nat Prod, 2016)
Converted amounts (≈) assume the structure as drawn.

How the values were obtained:
Staphylococcus aureus [1] = assay: Antimicrobial activity against Staphylococcus aureus ATCC 29213 by CLSI M07-A9 method; type: functional
In short: (§1)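 Laboratory strains tested following CLSI guidelines. Each compound was run in duplicate in at least two independent experiments, and the MIC was recorded.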

Staphylococcus aureus [2] = assay: Antimicrobial activity against Staphylococcus aureus ATCC 43300 by CLSI M07-A9 method; type: functional; in short: as §1
Enterococcus faecium [3] = assay: Antimicrobial activity against Enterococcus […] ATCC 29212 by CLSI M07-A9 method; type: functional; in short: as §1
Pseudomonas aeruginosa = assay: Antimicrobial activity against Pseudomonas aeruginosa ATCC 27853 by CLSI M07-A9 method; type: functional; in short: as §1
Enterococcus faecium [4] = assay: Antimicrobial activity against Enterococcus […] ATCC 51299 by CLSI M07-A9 method; type: functional; in short: as §1
[5] = Cytotoxicity against human HCT116 cells assessed as decrease in cell viability after 24 hrs by MTT assay; type: toxicity, cell-based, HCT-116
[6] = Cytotoxicity against African green monkey BSC1 cells assessed as decrease in cell viability after 24 hrs by MTT assay; type: toxicity, cell-based, Chlorocebus aethiops, BSC-1; conditions: for IC50: bsc-1; for IC50 at 24 h: African green monkey (Chlorocebus aethiops), BSC1 cells
Candida albicans = assay: Antimicrobial activity against Candida albicans ATCC 28517 by CLSI M07-A9 method; type: functional; in short: as §1
Escherichia coli = assay: Antimicrobial activity against Escherichia coli ATCC 25922 by CLSI M07-A9 method; type: functional; in short: as §1

Compound	MIC (Staphylococcus aureus [1]) [µg/mL]	MIC (Staphylococcus aureus [2]) [µg/mL]	MIC (Enterococcus faecium [3]) [µg/mL]	MIC (Pseudomonas aeruginosa) [µg/mL]	MIC (Enterococcus faecium [4]) [µg/mL]	MNTC at 24 h [5] [µg/mL]	IC50 [6] [µg/mL]	MIC (Candida albicans) [µg/mL]	MIC (Escherichia coli) [µg/mL]	IC50 at 24 h [6] [µg/mL]	Activity (Escherichia coli)
Oc1c(Br)cc(Br)cc1Oc1c(Br)cc(Br)c(Br)c1O	0.78 (≈ 1.31 µM)	0.16 (≈ 0.268 µM)	1.6 (≈ 2.68 µM)	> 50	0.78 (≈ 1.31 µM)	50	> 50	> 50			
Cc1onc(-c2ccccc2)c1C(=O)N[C@@H]1C(=O)N2[C@@H]1SC(C)(C)[C@@H]2C(=O)O [OXACILLIN]	0.13 (≈ 0.324 µM)	> 32			32 (≈ 79.7 µM)						
Oc1cc(Br)c(Br)c(Br)c1Oc1cc(Br)cc(Br)c1O	0.31 (≈ 0.52 µM)	0.078 (≈ 0.131 µM)	0.39 (≈ 0.654 µM)		0.39 (≈ 0.654 µM)	50	> 50	> 50	25 (≈ 41.9 µM)		
Oc1c(Oc2ccc(Br)cc2Br)cc(Br)c(Br)c1Br	3.7 (≈ 6.37 µM)	0.4 (≈ 0.689 µM)	1.2 (≈ 2.07 µM)		1.2 (≈ 2.07 µM)		15 (≈ 25.8 µM)		> 100		
COc1c(Br)cc(Br)cc1Oc1c(Br)cc(Br)c(Br)c1OC	> 50	> 50		> 50		50	> 50	> 50	> 50		
COc1c(Br)cc(Br)cc1Oc1c(Br)c(OC)c(Br)c(Br)c1OC	3.1 (≈ 4.73 µM)	3.1 (≈ 4.73 µM)	13 (≈ 19.9 µM)	> 50	13 (≈ 19.9 µM)	50	> 50	> 50	> 50		
Oc1cc(Br)c(Br)cc1Oc1ccc(Br)cc1Br	0.14 (≈ 0.279 µM)	0.015 (≈ 0.0299 µM)	0.4 (≈ 0.797 µM)		0.4 (≈ 0.797 µM)		8.8 (≈ 17.5 µM)		12.5 (≈ 24.9 µM)		
Oc1c(Br)cc(Br)cc1Oc1c(O)c(Br)cc(Br)c1Br	1.6 (≈ 2.68 µM)	0.31 (≈ 0.52 µM)	3.1 (≈ 5.2 µM)	> 50	3.1 (≈ 5.2 µM)	50	> 50	> 50	100 (≈ 168 µM)		
Oc1c(Br)cc(Br)cc1Oc1c(O)c(Br)c(Br)c(Br)c1Br	0.39 (≈ 0.577 µM)	0.16 (≈ 0.237 µM)	0.78 (≈ 1.15 µM)		0.39 (≈ 0.577 µM)	50	> 50				
C[C@@H]1[C@H](O)[C@@H](C)/C=C/C=C/C=C/C=C/C=C/C=C/C=C/[C@H](O[C@@H]2O[C@H](C)[C@@H](O)[C@H](N)[C@@H]2O)C[C@@H]2O[C@](O)(C[C@@H](O)C[C@@H](O)[C@H](O)CC[C@@H](O)C[C@@H](O)CC(=O)O[C@H]1C)C[C@H](O)[C@H]2C(=O)O [AMPHOTERICIN B]								< 7.8			
COc1c(Br)cc(Br)cc1Oc1cc(Br)c(Br)c(Br)c1OC	> 50	> 50	> 50	> 50	> 50	50		> 50	> 50	> 50	
Oc1c(Br)cc(Br)cc1Oc1cc(Br)c(Br)c(Br)c1O	0.31 (≈ 0.52 µM)	0.16 (≈ 0.268 µM)	1.6 (≈ 2.68 µM)		0.78 (≈ 1.31 µM)	50	> 50	> 50			
Oc1cc(Br)cc(Br)c1Oc1cc(Br)cc(Br)c1O	1.6 (≈ 3.09 µM)	1.25 (≈ 2.41 µM)	3.1 (≈ 5.99 µM)	> 50	1.6 (≈ 3.09 µM)	50	> 50	> 50			
COc1c(Br)c(Br)c(O)c(Oc2cc(Br)cc(Br)c2O)c1Br	0.78 (≈ 1.24 µM)	0.39 (≈ 0.622 µM)	3.1 (≈ 4.95 µM)	> 50	1.56 (≈ 2.49 µM)	50	> 50	> 50	> 50		
COc1cc(Br)c(Br)c(Br)c1Oc1cc(Br)cc(Br)c1OC	> 50	> 50	> 50	> 50	> 50	50	> 50	> 50	> 50		
Oc1c(Br)cc(Br)cc1Oc1ccc(Br)cc1Br	0.78 (≈ 1.55 µM)	0.19 (≈ 0.379 µM)	0.8 (≈ 1.59 µM)		0.8 (≈ 1.59 µM)		32 (≈ 63.8 µM)		> 100		
GENTAMICIN				1							
Oc1cc(Br)cc(Br)c1Oc1ccc(Br)cc1Br	0.042 (≈ 0.0837 µM)	0.08 (≈ 0.159 µM)	1.2 (≈ 2.39 µM)	> 50	1.2 (≈ 2.39 µM)		7 (≈ 13.9 µM)	> 50	3.1 (≈ 6.18 µM)		
Oc1ccccc1Oc1ccccc1O	50 (≈ 247 µM)	50 (≈ 247 µM)	> 50		> 50						Non-Toxic
Oc1cc(Br)cc(Br)c1O	100 (≈ 373 µM)	> 50	12.5 (≈ 46.7 µM)	> 50	25 (≈ 93.3 µM)	50	> 50	> 50	> 100		
COc1c(Br)cc(Br)cc1Oc1ccc(Br)cc1Br	3.7 (≈ 7.17 µM)	0.4 (≈ 0.775 µM)	11 (≈ 21.3 µM)		11 (≈ 21.3 µM)		35 (≈ 67.9 µM)		> 100		
COc1c(Br)cc(Br)cc1Oc1c(Br)c(Br)cc(Br)c1OC	> 50	> 50	50 (≈ 80 µM)	> 50	> 50	50		> 50	> 50	> 50	
Oc1c(Br)c(Br)c(Br)c(Br)c1Oc1ccc(Br)cc1Br	1.6 (≈ 2.43 µM)	0.8 (≈ 1.21 µM)	33 (≈ 50 µM)		33 (≈ 50 µM)		29 (≈ 44 µM)		> 100		
